An excerpt weighted towards active compounds, which were near 4.4% of everything screened.
TbMetRS inhib: Trypanosoma brucei MetRS inhibition | purified T. brucei MetRS, ATP depletion, Kinase-Glo luminescence | AID 624268 | hit rate 0.4% among 360,000 | inhibition, % at 11.9 µM;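 active = inhibition above a per-plate cutoff of the control wells' mean inhibition plus 3 SD, cut at about 5.5% in these data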;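 also: 0% = DMSO wells median and 100% = median of wells with control inhibitor compound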
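Material – parasite MetRS enzyme · Medium – HEPES-MgCl2-KCl buffer plus DTT, spermine, BSA, pyrophosphatase · Reagent – ATP, methionine and E. coli bulk tRNA substrates · Times – 15 min enzyme-compound preincubation, 2 h reaction, 10 min detection, 25 °C · Measured by – luminescence of leftover ATP · Evaluation – percent inhibition relative to median high and low control wells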
HTR2A ag: activates the mouse 5-HT2A serotonin receptor; P35363; CHO-K1 mHTR2A beta-arrestin complementation, luminescence; percent of 30 µM serotonin response; activation, % at 7.6 µM; hit rate 0.66% among 360,000; AID 624169;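 active = activation above a run cutoff, the mean activation of all tested compounds plus 3 SD, cut at about 14% in these data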;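 also: 0% = plate median of compound wells and 100% = 30 µM serotonin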
Target sequence (P35363 whole entry, looked up): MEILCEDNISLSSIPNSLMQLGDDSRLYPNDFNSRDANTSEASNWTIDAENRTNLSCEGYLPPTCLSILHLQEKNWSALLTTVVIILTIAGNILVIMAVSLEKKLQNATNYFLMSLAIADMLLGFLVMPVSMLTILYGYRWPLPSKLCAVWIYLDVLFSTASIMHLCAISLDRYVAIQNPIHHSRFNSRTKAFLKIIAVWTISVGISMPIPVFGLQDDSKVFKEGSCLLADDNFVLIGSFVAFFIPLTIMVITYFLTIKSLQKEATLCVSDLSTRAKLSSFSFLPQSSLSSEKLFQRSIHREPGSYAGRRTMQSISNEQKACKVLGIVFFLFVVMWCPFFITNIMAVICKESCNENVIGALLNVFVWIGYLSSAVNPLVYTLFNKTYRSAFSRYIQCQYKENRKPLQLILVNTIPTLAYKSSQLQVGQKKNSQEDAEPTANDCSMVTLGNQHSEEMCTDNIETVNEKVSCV
bovine MsrA act: activates bovine MsrA enzyme | AID 602163 | hit rate 0.3% among 360,000 | activation, % at 10.6 µM | purified bovine MsrA, absorbance read-out; in the data active = activation above about 7.5%;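 also: 0% = vehicle and 100% = reference activator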
AHR activator: activates the human aryl hydrocarbon receptor | P35869 | AHR-responsive luciferase reporter cells, luminescence | activation, % at 5 µM | hit rate 2.5% among 320,000 | AID 2796; in the data active = activation above about 47%;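 also: 0% = vehicle wells and 100% = reference agonist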
AI-2 QS modul: modulators of Vibrio harveyi AI-2 quorum sensing system | Vibrio harveyi JMH597 AI-2 luminescence/OD600 ratio, 9 h; stronger effect = lower value; strain lacks LuxN and CqsS sensors; 0 = neutral-control median | activity change, % at 7.5 µM | AID 2094 | hit rate 0.4% among 300,000; in the data active = activity change below about -75%, passing the limit was not always enough;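 also: luminescence divided by OD600 gain over 9 h not by final OD600 alone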
MsrA inhibitor: bovine MsrA inhibition | purified bovine MsrA, absorbance read-out | inhibition, % at 15.5 µM | hit rate 0.75% among 360,000 | AID 651718; in the data active = inhibition above about 4.5%;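 also: 0% = vehicle wells with enzyme and 100% = reference inhibitor wells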
* = called active by the depositor; ? = inconclusive; . = no result given.

SMILES	TbMetRS inhib	HTR2A ag	bovine MsrA act	AHR activator	AI-2 QS modul	MsrA inhibitor
COc1cccc(C(=O)NC(=S)Nc2ccccc2N2CCCCC2)c1	0	-3	-2	73*	-5	1
CCOC(=O)C1=C(C)NC(=O)NC1c1ccc(N2CCC(c3ccccc3)=N2)cc1 (centres undefined)	0	0	-3	57*	4	-1
CCN(c1ccc(OC)cc1)S(=O)(=O)c1nnc(NC(=O)c2ccco2)s1	0	5	1	2	18	4.6*
O=C(O)COc1ccccc1/C=N/Nc1ccc(S(=O)(=O)Nc2ccc(Cl)cc2)cc1[N+](=O)[O-]	0	3	-2	2	32	4
c1ccc(-c2noc(-c3ccccc3-c3ccccc3)n2)cc1	0	6	-2	62*	14	-1
Cc1cccc(NC(=O)c2cnc3sccn3c2=O)c1	0	0	-6	68*	9	2
COC(=O)[C@]12C[C@H](CC(=O)N3CCN(C(=O)c4ccco4)CC3)C(=O)N(Cc3ccccc3)C1=C[C@H](C(C)(C)C)O[C@@H]2C	.	.	.	.	.	0
Fc1ccccc1-c1nc(-c2ccc(Cl)cc2)no1	-1	1	-6	85*	-1	-1
Cc1sc(N/N=C/c2cccs2)nc1-c1ccccc1	0	-1	-3	78*	-3	2
O=C(NCc1nc2ccccc2[nH]1)C1=C[C@@H](c2ccccc2)C[C@@H](OCCCCO)O1	70*	11	-1	57*	-1	0
COCCCNC(=O)c1cc2c(-c3ccc(Cl)cc3)nn(C)c2s1	0	9	-10	64*	11	1
Cc1c(C(=O)Nc2cnccn2)oc2ccccc12	-1	-3	-3	93*	44	.
Oc1c(C(c2ccccn2)N2CCC(Cc3ccccc3)CC2)cc(Cl)c2cccnc12 (centres undefined)	.	.	.	15	?	-1
COc1ccc(CCNC(=S)NC(=O)c2ccccc2)cc1C	-1	0	-3	3	0	0
Cc1cc(C(=O)N/N=C/c2c[nH]c3ccccc23)c(C)o1	-1	-1	3	56*	14	2
COc1ccc2oc(C(=O)NNC(=O)c3ccc(F)cc3)c(C)c2c1	0	2	-4	-2	1	-1
CCOC(=O)C1CCCN(C(=O)c2cc(OC)ccc2Br)CC1 (centres undefined)	0	4	-1	.	.	-2
COc1ccc2c(n1)Sc1nc3ccccc3nc1N2	0	1	1	64*	6	3
NC(=O)c1cc(Cl)ccc1OCC(=O)Nc1ccc2c(c1)OCO2	0	-9	-1	51*	.	1
CN1CCCCC(NC(=O)c2ccccn2)C1=O (centres undefined)	.	.	.	.	.	0
CCOc1ccc(NC(=O)COC(=O)CN2CCCCCC2=O)cc1	0	-2	-3	0	.	1
CCOC(=O)N1CCN(C(=O)c2cccn3c(=O)c4cc(Br)ccc4nc23)CC1	0	3	-5	58*	.	-1
CCOC(=O)CSc1[nH]c(=O)cc(C)c1C#N	0	6	1	8	6	-1
COC(=O)N=Nc1c(O)[nH]c2ccc(Br)cc12	0	-2	-4	70*	4	0
S=C(NCc1ccc2[nH]c3c(c2c1)CCCC3)Nc1ccccc1Cl	-1	-1	1	58*	36	1
SMILES	TbMetRS inhib	HTR2A ag	bovine MsrA act	AHR activator	AI-2 QS modul	MsrA inhibitor
OC1CCN(c2ncnc3nc[nH]c23)CC1	0	6	0	-3	8	0
CCN1CCc2c(C#N)c(N3CCCCC3)nc(NCc3ccccc3)c2C1	0	-11	0	3	20	1
CCN(CC)c1nc2c3c(nc4c(c3c1C#N)CC(=O)N4c1ccc(Cl)cc1)NC(C)=N2	0	2	-3	7	25	2
O=S(=O)(Nc1ncnc2sc3c(c12)CCC3)c1ccc(Cl)s1	-1	8	-15	48*	40	-1
Cc1cccc(NC(=O)c2nc[nH]c2C(=O)NCCCCNC(=O)c2[nH]cnc2C(=O)Nc2cccc(C)c2)c1	0	-6	-2	1	.	-1
C=CCn1c(=N)n(CC(=O)OCC)c2ccccc21	-1	6	-3	0	16	0
Cc1cc(O)c2c(c1)C(=O)c1cccc(O)c1C2=O	.	.	.	.	.	1
O=C(Nc1ccccc1)c1ccc(NCCc2ccccc2)c([N+](=O)[O-])c1	-1	2	-8	50*	45	0
Cc1ccc(-c2csc3ncnc(Nc4ccc(N5CCOCC5)cc4)c23)cc1	0	-4	1	78*	13	2
COc1cccc(C(=O)NCC(=O)N2CCC3(CC2)NCCc2[nH]cnc23)c1	0	-5	0	0	1	1
COc1cccc(NC(=O)CN(C)CC(=O)Nc2ccc(C)c(S(=O)(=O)N3CCOCC3)c2)c1	0	-5	-1	.	.	0
Cc1cccc(C(O)c2ncc(-c3ccccc3F)[nH]2)c1C (centres undefined)	0	0	-5	.	.	0
COc1cc(/C=C2/SC(=S)N(CC(=O)Nc3cccnc3)C2=O)cc(OC)c1OC	0	1	-2	51*	3	1
O=C(Oc1ccc2c(=O)c(Oc3ccc4ccccc4c3)coc2c1)c1ccco1	0	6	-2	6	-82*	1
Cc1nc(-c2ccccc2)sc1-c1nc(-c2ccncc2)ncc1S(=O)(=O)c1ccccc1	-1	-1	-1	54*	13	-1
Cc1ccc(-c2cc(C(=O)Nc3ccc4c(c3)OCCO4)c3ccccc3n2)cc1	-2	-7	-3	2	23	2
CCCSc1nnc2n(C)c(=O)c3c4c(sc3n12)CCC4	0	-2	-2	78*	6	0
O=C(NCCN1CCN(c2ccccc2)CC1)c1cccn2c(=O)c3cc(Cl)ccc3nc12	-1	0	-5	94*	4	-2
CCCCC[C@H]1CN(Cc2ccccc2)C(=O)[C@@H]1CC(=O)NCc1ccccc1	0	-6	0	-2	15	-1
CC(C)(C)S(=O)(=O)N1C[C@H]2CC(=O)C(CCO)=C2[C@@H]1CCO	.	.	.	.	.	-1
C[C@@H]1CN([C@@H](C)CO)C(=O)c2cc(-c3ccccc3F)cnc2O[C@H]1CN(C)Cc1cccc(F)c1	0	9	0	.	.	0
O=C(NNC(=S)Nc1ccc(F)c(Cl)c1)c1ccccc1Br	0	-7	0	-1	17	0
Cc1cc(C(=O)OCC(=O)Nc2ccc(F)cc2)c(C)o1	-1	0	-1	1	-82*	2
CS(=O)(=O)c1ccccc1-c1nnc(NC(=O)COc2ccc(Cl)cc2)o1	0	-5	0	-2	45	2
Nc1cc(-c2ccc(Cl)cc2)nn1-c1ccccc1	-1	-6	0	-5	30	3
